Env fusion inh: HIV envelope-mediated fusion inhibition | inhibition, % at 12.3 µM | hit rate 1.1% among 360,000 | AID 651610 | HeLa-JRFL Env/CEM21 cell fusion, luciferase;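 active means mean replicate inhibition score of at least 50 and every replicate individually at or above 50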;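 further: 0% = plate neutral controls and 100% = maraviroc near 300 nM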
GSK3beta inhib: human GSK3beta kinase inhibition; hit rate 0.038% among 300,000; P49841; activity score (negative = inhibition), % at 10 µM; GST-GSK3beta kinase, ADP-Glo luminescence, 60 min; stronger effect = lower value;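 active means more than half of replicate wells score below -50%, meaning over 50% inhibition versus plate controls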;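 further: 0% = median DMSO wells and -100% = median GW8510 positive control wells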
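Test system: GST-fused GSK3beta enzyme, cell-free | Quantity: 1.6 ng GST-GSK3beta enzyme per well | Reagent: 25 µM ATP with peptide substrate | Schedule: 60 min enzyme reaction, room temperature | Signal: Luminescent ADP-Glo measurement of ADP formed | Read-out basis: Score relative to plate controls | Control set: DMSO and 20 µM GW8510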
GSIS activator: GLuc luminescence reporter in INS-1E cells, primary screen for activators of glucose-dependent secretion of insulin | INS-1E GLuc reporter insulin secretion, 2-3 h | hit rate 0.61% among 370,000 | activation, % at 16.6 µM;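 active means lowest replicate activation of at least 40%, so every replicate reaches that level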;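 further: 0% = median of neutral control wells and 100% = median of IBMX positive control wells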
GSK3A inh: human GSK-3 alpha kinase inhibition; inhibition, % at 10 µM; ADP-Glo luminescence, 60 min; hit rate 0.1% among 320,000;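 active means more than half of replicates show inhibition above 20%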;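 further: GST-tagged GSK-3 alpha with peptide substrate and 25 µM ATP; 0% = DMSO neutral wells and 100% = GW8510 positive control wells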
Target sequence (P49840 whole entry, looked up): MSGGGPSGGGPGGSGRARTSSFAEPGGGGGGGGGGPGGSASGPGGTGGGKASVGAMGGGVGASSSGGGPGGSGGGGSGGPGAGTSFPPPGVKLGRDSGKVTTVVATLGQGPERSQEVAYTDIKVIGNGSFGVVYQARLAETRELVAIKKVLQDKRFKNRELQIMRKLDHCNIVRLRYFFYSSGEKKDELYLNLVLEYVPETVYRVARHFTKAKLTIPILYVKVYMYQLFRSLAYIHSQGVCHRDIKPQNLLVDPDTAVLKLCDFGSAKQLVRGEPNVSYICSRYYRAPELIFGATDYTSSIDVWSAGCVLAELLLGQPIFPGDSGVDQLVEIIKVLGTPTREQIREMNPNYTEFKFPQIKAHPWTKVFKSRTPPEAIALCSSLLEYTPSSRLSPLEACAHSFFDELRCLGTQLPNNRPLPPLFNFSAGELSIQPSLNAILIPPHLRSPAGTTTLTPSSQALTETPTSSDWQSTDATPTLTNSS
STK33 kinase inh: inhibitors of human STK33 kinase | purified STK33, MBP phosphorylation, ADP-Glo luminescence | inhibition, % at 10 µM | hit rate 0.073% among 320,000 | AID 2661;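 active means inhibition at or above 25%, using the most active replicate where run in duplicate; inactive means inhibition below 25%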
CDK5 p35 inh: inhibitors of human CDK5/p35 kinase; Q00535+Q15078; Recombinant CDK5/p35, ADP-Glo luminescence, 60 min; inhibition, % at 10 µM; hit rate 0.01% among 330,000;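 active means highest replicate inhibition of at least 50% and at least 75% of replicates reaching 50%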;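 further: plate controls were DMSO neutral control for no effect and GW8510 at 10 µM for full effect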
* marks the source's active call; other numbers are inactive results; [ ] = remark or other dose. The list is not random: actives were taken first. Their share in the collection is about 1.4%.

`CCC(=O)N1[C@@H]2c3cccc(=O)n3C[C@@H]2[C@@H](CO)[C@@H]1C(=O)N[C@H](C)c1ccccc1` gave GSIS activator 1.
For COc1ccc(NC(=O)N(C)C[C@@H]2Oc3ccc(NC(=O)CCC(F)(F)F)cc3CC(=O)N([C@@H](C)CO)C[C@@H]2C)cc1 the results were Env fusion inh -1[16.7 µM] and GSIS activator 13.
C[C@H]1CN([C@@H](C)CO)C(=O)Cc2cc(NC(=O)CCCCCC(=O)Nc3ccccc3N)ccc2O[C@@H]1CN(C)Cc1ccc(Oc2ccccc2)cc1 was read as Env fusion inh 21[16.7 µM] and GSIS activator 14.
O=C(c1ccncc1)N1C[C@H]2[C@@H](c3ccccc31)[C@H](CO)N2C(=O)c1ccncc1 was read as GSIS activator 6.
Screening C[C@H]1CN([C@@H](C)CO)C(=O)CCCn2nncc2CO[C@@H]1CN(C)Cc1ccccc1 returned Env fusion inh 5 and GSIS activator 2.
For CCOc1ccc(-c2cc(CCCC(=O)NCCCOC)no2)cc1 the results were Env fusion inh 30, GSK3beta inhib 2, GSK3A inh 0, STK33 kinase inh 28* and CDK5 p35 inh -1.
`CC(C)(C)OC(=O)N1CCC(NC(=O)c2[nH]cnc2C(=O)Nc2ccc(Cl)cc2)CC1` gave Env fusion inh -13, GSK3A inh -3, STK33 kinase inh 0 and CDK5 p35 inh 0.
`COc1ccc(CNCCC(c2ccc(OC(C)C)cc2)C(C)C)cc1OC` (configuration not stated) gave Env fusion inh 77*, GSK3beta inhib -12, GSIS activator -20, GSK3A inh 2, STK33 kinase inh -1 and CDK5 p35 inh 1.
Screening C[C@@H](NC(=O)C[C@@H]1C[C@@H]2c3cc(NC(=O)C4CCOCC4)ccc3O[C@@H]2[C@H](CO)O1)c1ccccc1 returned Env fusion inh -13[16.7 µM] and GSIS activator -5.
For Cc1ccc(S(=O)(=O)Nc2ccccc2C(C(=O)OC(C)(C)C)C(=O)OC(C)(C)C)cc1 the results were Env fusion inh 57* and GSIS activator -26.
COCC(=O)N[C@H]1C=C[C@@H](CC(=O)NCc2ccc(Cl)cc2)O[C@@H]1CO was read as Env fusion inh 3[16.7 µM] and GSIS activator 6.
C[C@@H]1CN([C@H](C)CO)S(=O)(=O)c2ccc(C#Cc3ccccc3)cc2O[C@H]1CN(C)C(=O)C1CC1 was read as Env fusion inh 58*[16.7 µM] and GSIS activator 17.
`N#CC1=C2SCN(c3ccc(F)cc3)CN2C(=O)CC1c1cccc(F)c1` (configuration not stated) gave GSK3beta inhib -1, GSK3A inh 56*, STK33 kinase inh 0 and CDK5 p35 inh -1.
Screening O=C(NCCN1CCOCC1)/C(=C/c1ccccc1)NC(=O)c1ccccc1 returned Env fusion inh -5, GSK3beta inhib -1, GSIS activator 47*, GSK3A inh -2, STK33 kinase inh 0 and CDK5 p35 inh 1.
Screening C=CCNC(=O)c1cc(-c2ccc3c(c2)OCO3)on1 returned Env fusion inh -29, GSK3beta inhib -2, GSIS activator 43*, GSK3A inh -2, STK33 kinase inh -1 and CDK5 p35 inh 0.
`Cc1ccccc1-n1sc2cc(F)ccc2c1=O` gave Env fusion inh -16, GSIS activator 45*, GSK3A inh -3, STK33 kinase inh -3 and CDK5 p35 inh 3.
`NC(Cc1ccccc1)c1csc(NC(=O)Nc2ccccc2Oc2ccccc2)n1` (configuration not stated) gave Env fusion inh 60* and GSIS activator 8.
Screening Cc1noc(C)c1NC(=O)N(C)C[C@@H]1Oc2cc(C#CCC3CCCC3)ccc2S(=O)(=O)N([C@@H](C)CO)C[C@@H]1C returned GSIS activator -15.
For CC(/C=N/n1c(-c2ccco2)n[nH]c1=S)=C\c1ccccc1 the results were Env fusion inh -4, GSK3beta inhib 4, GSIS activator 0, GSK3A inh 1, STK33 kinase inh -1 and CDK5 p35 inh 4.
For COc1ccc(NC(=O)Nc2ccc3c(c2)CC(=O)N([C@@H](C)CO)C[C@H](C)[C@H](CN(C)S(=O)(=O)c2ccc(C)cc2)O3)cc1 the results were GSIS activator -32.
For Cc1ccccc1OCCCN1CCC(C(O)(c2ccccc2)c2ccccc2)CC1 the results were Env fusion inh 8.
CO[C@@H]1CC[C@@H]2CCOc3ccc(C#N)cc3C(=O)N(C)C[C@@H](OC)[C@H](C)C(=O)N(C)C[C@@H]1O2 was read as Env fusion inh -16[16.7 µM] and GSIS activator 1.
Screening O=C(CSc1nc2ccccc2c(=O)n1Cc1ccco1)c1ccc(F)cc1 returned Env fusion inh 58*, GSK3beta inhib 0, GSK3A inh -3, STK33 kinase inh -1 and CDK5 p35 inh -4.
`NC(Cc1ccc(F)cc1)c1csc(Nc2ccc(C(F)(F)F)cn2)n1` (configuration not stated) gave Env fusion inh 71* and GSIS activator -29.
CCOCCn1c(=NC(=O)c2cc(Cl)sc2Cl)sc2cc(S(N)(=O)=O)ccc21 was read as GSK3beta inhib -4, GSK3A inh -2 and STK33 kinase inh -2.
For C[C@@H]1CN([C@@H](C)CO)C(=O)c2cccc(NS(=O)(=O)c3ccc(F)cc3)c2O[C@H]1CN(C)CC1CCCCC1 the results were GSIS activator -2.
For CN(C)CCCNC(=O)C[C@H]1CC[C@@H]2[C@H](COC[C@@H](O)CN2C(=O)c2ccncc2)O1 the results were Env fusion inh 1[16.7 µM] and GSIS activator 10.
`COc1ccccc1CNC(=O)c1cccc2c1C(=O)N(Cc1cccnc1)C2` gave Env fusion inh 0, GSK3beta inhib 0, GSIS activator 3, GSK3A inh 0, STK33 kinase inh 0 and CDK5 p35 inh -10.
O=C(NCC[C@H]1CC[C@@H](NS(=O)(=O)c2ccc(Cl)cc2)[C@@H](CO)O1)c1ccccc1F was read as Env fusion inh 24[16.7 µM] and GSIS activator -1.
Screening COc1cc(O)c(C(CCN2CCCC2)c2ccc(N(C)C)cc2)c(OC)c1 (configuration not stated) returned Env fusion inh -71, GSK3beta inhib 2, GSIS activator -8, GSK3A inh -1, STK33 kinase inh 2 and CDK5 p35 inh 1.
`C[C@H]1CN([C@@H](C)CO)C(=O)c2ccccc2-c2ccccc2CO[C@@H]1CN(C)Cc1ccc(Cl)c(Cl)c1` gave GSIS activator 42*.
For O=c1c2ccccc2nc(-c2ccco2)n1Cc1ccccc1 the results were Env fusion inh -51, GSK3beta inhib 1, GSIS activator 64*, GSK3A inh 0, STK33 kinase inh 2 and CDK5 p35 inh 1.

Screening results deposited in PubChem by Broad Institute.
